Laboratory results from ChEMBL document CHEMBL4689842, “EUbOPEN Chemogenomics Library wave 1” (2021).
Values joined by “and” are separate entries in the source; they are usually repeats but may differ in a detail not shown here. Identical values can stand only once.

Columns and labels:
Fibroblast = test: Multiplex assay against human fibroblast; type: toxicity, cell-based; conditions: 1 µM, compound concentration 1 uM
How it was run: (§1)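 Cells stained live at seeding with Hoechst33342, BioTracker Green Microtubule Cytoskeleton Dye, MitoTracker Red and Annexin V Alexa Fluor 680 were imaged on a CQ1 microscope at 37°C and 5% CO2 after compound addition. Their classification by CellPathfinder machine-learning gating ran from Hoechst high-intensity objects versus normal cells, to healthy, pyknosed or fragmented nuclei among normal cells, to mitotic or apoptotic among pyknosed cells. Tubulin, mitochondrial-mass and membrane-permeability phenotypes are per cents of healthy-nucleus cells.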

HEK-293T = test: Multiplex assay against HEK293T; type: toxicity, cell-based; conditions: human, 1 µM, compound concentration 1 uM; how it was run: as §1;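 for Population Tubulin-Different-Phenotype (%): share of the cells with healthy nuclei that show this phenotype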

## CC(C)C(=O)Nc1n[nH]c2cc(-c3cccc(NS(=O)(=O)C4CC4)c3)ccc12
Fibroblast; 12 h, replicate 1
  Population Apoptotic (%): 85% and 80%
  Population Fragmented Nuclei (%): 36% and 25%
  Population Healthy Nuclei (%): 36% and 58%
  Population Hoechst High Intensity Objects (%): 13% and 11%
  Population Membrane Permeable-Phenotype (%): 8% and 7%
  Population Mitochondria Different-Phenotype (%): 0% and 6%
  Population Mitotic Cells (%): 14% and 20%
  Population Normal (%): 86% and 88%
  Population Pyknosed Nuclei (%): 26%
  Population Tubulin-Different-Phenotype (%): 6% and 2%
  Total Cell Count: 151 and 184
Fibroblast; 12 h, replicate 2
  Population Apoptotic (%): 100% and 50%
  Population Fragmented Nuclei (%): 56% and 43%
  Population Healthy Nuclei (%): 38% and 40%
  Population Hoechst High Intensity Objects (%): 34% and 18%
  Population Normal (%): 65% and 81%
  Population Pyknosed Nuclei (%): 6% and 15%
  Population Tubulin-Different-Phenotype (%): 15% and 30%
  Total Cell Count: 76 and 79
Fibroblast; 24 h, replicate 1
  Population Apoptotic (%): 65% and 60%
  Population Fragmented Nuclei (%): 40% and 28%
  Population Healthy Nuclei (%): 42% and 54%
  Population Hoechst High Intensity Objects (%): 8% and 9%
  Population Membrane Permeable-Phenotype (%): 17% and 7%
  Population Mitochondria Different-Phenotype (%): 1% and 2%
  Population Mitotic Cells (%): 34% and 39%
  Population Normal (%): 91% and 90%
  Population Pyknosed Nuclei (%): 17%
  Population Tubulin-Different-Phenotype (%): 8% and 4%
  Total Cell Count: 144 and 207
Fibroblast; 24 h, replicate 2
  Population Apoptotic (%): 42% and 33%
  Population Fragmented Nuclei (%): 47% and 51%
  Population Healthy Nuclei (%): 41% and 36%
  Population Hoechst High Intensity Objects (%): 23% and 22%
  Population Membrane Permeable-Phenotype (%): 15% and 11%
  Population Mitochondria Different-Phenotype (%): 15% and 0%
  Population Mitotic Cells (%): 57% and 66%
  Population Normal (%): 76% and 77%
  Population Pyknosed Nuclei (%): 11% and 12%
  Population Tubulin-Different-Phenotype (%): 11% and 22%
  Total Cell Count: 82 and 63
HEK-293T; 12 h, replicate 1
  Population Apoptotic (%): 21%
  Population Fragmented Nuclei (%): 16% and 10%
  Population Healthy Nuclei (%): 61% and 63%
  Population Hoechst High Intensity Objects (%): 10% and 14%
  Population Membrane Permeable-Phenotype (%): 4%
  Population Mitochondria Different-Phenotype (%): 4% and 6%
  Population Mitotic Cells (%): 78%
  Population Normal (%): 89% and 85%
  Population Pyknosed Nuclei (%): 22% and 25%
  Population Tubulin-Different-Phenotype (%): 1% and 4%
  Total Cell Count: 541 and 686
HEK-293T; 12 h, replicate 2
  Population Apoptotic (%): 12% and 8%
  Population Fragmented Nuclei (%): 4% and 6%
  Population Healthy Nuclei (%): 85% and 89%
  Population Hoechst High Intensity Objects (%): 3% and 1%
  Population Membrane Permeable-Phenotype (%): 1%
  Population Mitochondria Different-Phenotype (%): 13% and 7%
  Population Mitotic Cells (%): 87% and 91%
  Population Normal (%): 96% and 98%
  Population Pyknosed Nuclei (%): 9% and 4%
  Population Tubulin-Different-Phenotype (%): 7%
  Total Cell Count: 1247 and 1614
HEK-293T; 24 h, replicate 1
  Population Apoptotic (%): 14% and 20%
  Population Fragmented Nuclei (%): 11%
  Population Healthy Nuclei (%): 80% and 75%
  Population Hoechst High Intensity Objects (%): 6% and 10%
  Population Membrane Permeable-Phenotype (%): 8% and 6%
  Population Mitochondria Different-Phenotype (%): 3% and 5%
  Population Mitotic Cells (%): 85% and 79%
